Assay [1] addresses T1, B2 bradykinin receptor (Homo sapiens) (UniProt P30411).
T1 sequence (whole entry): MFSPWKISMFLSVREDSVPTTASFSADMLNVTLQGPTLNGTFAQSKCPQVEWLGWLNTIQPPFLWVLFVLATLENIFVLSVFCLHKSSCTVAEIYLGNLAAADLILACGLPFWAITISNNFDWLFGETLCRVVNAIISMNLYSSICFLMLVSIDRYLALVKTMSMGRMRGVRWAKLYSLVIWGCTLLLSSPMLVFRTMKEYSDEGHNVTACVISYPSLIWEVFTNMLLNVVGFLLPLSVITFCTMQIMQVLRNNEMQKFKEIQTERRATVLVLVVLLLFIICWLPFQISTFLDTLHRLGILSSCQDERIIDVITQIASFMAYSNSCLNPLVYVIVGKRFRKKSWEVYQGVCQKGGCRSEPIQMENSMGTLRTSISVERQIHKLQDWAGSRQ
Briefly: Antagonist activity at B2 bradykinin receptor expressed in SKNSH cells at 100 nM by ELISA. In kind it is functional, cell-based. Set-up: scale not given: the % may be the effect or the level left. (An ELISA detects its analyte on a solid surface through an enzyme-linked reagent.)

Assay [2] addresses Delta-type opioid receptor (Homo sapiens) (UniProt P41143). Briefly: Antagonist activity at delta opioid receptor expressed in SKNSH cells assessed as blockade of deltorphin 2-induced increase in antibody recognition at 100 nM by ELISA relative to control. Set-up: scale not given: the % may be the effect or the level left. In kind it is functional, cell-based.
For assay [3], the target named is Mu-type opioid receptor (Homo sapiens) (UniProt P35372). Briefly: Antagonist activity at mu opioid receptor expressed in SKNSH cells assessed as blockade of DAMGO-induced increase in antibody recognition at 100 nM by ELISA relative to control. Type of assay: functional, cell-based. Also noted: scale not given: the % may be the effect or the level left.
The target in assay [4] is Cannabinoid receptor 2 (Homo sapiens) (UniProt P34972). In words: Antagonist activity at CB2 receptor expressed in Neuro 2A cells assessed as blockade of Hu210-mediated increase in number of neurite outgrowth at 10 uM after 16 hrs. Type of assay: functional, cell-based. In a few lines: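 Neuro 2A cells transfected with Flag-tagged CB1 or CB2 were exposed 16 h in 0.1% FBS medium to 100 nM Hu-210 with or without 10 μM peptide. The percentage of cells extending neurites was scored and normalized to untreated cells (100%). Mean ± SE of triplicate experiments.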

Assay [5] has as its target Beta-2 adrenergic receptor (Homo sapiens) (UniProt P07550). Briefly: Antagonist activity at beta2 adrenergic receptor expressed in HEK293 cells assessed as blockade of […] in secreted alkaline phosphatase activity at 1 uM after 6 hrs relative to control. Type of assay: functional, cell-based. In a few lines:
(§1)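 HEK-293 cells transiently co-transfected with pCRE-SeAP and a Flag-tagged receptor, 30,000 cells/well on poly-L-lysine. They were serum-starved 16–18 h, then exposed 6 h in serum-free medium to 10 μM forskolin (omitted for β2) plus the receptor agonist (100 nM), with or without peptide (1 μM). Heat-treated supernatant SeAP was read by CSPD chemiluminescence. Mean ± SEM, n = 6.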

Assay [6] shares this target. In words: Antagonist activity at beta2 adrenergic receptor expressed in HEK293 cells assessed as blockade of secreted alkaline phosphatase activity at 1 uM after 6 hrs relative to control. In kind it is functional, cell-based. In a few lines: as §1
For assay [7], the target named is Cannabinoid receptor 2 (Homo sapiens) (UniProt P34972). In words: Antagonist activity at CB2 receptor expressed in SKNSH cells at 100 nM by ELISA relative to control. Set-up: scale not given: the % may be the effect or the level left. Type of assay: functional, cell-based.
In assay [8] the target is Cannabinoid receptor 1 (Homo sapiens) (UniProt P21554). Briefly: Antagonist activity at CB1 receptor expressed in HEK293 cells assessed as blockade of secreted alkaline phosphatase activity at 1 uM after 6 hrs relative to control. Type of assay: functional, cell-based. In a few lines: (§2)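 HEK-293 cells transfected with 5 μg pCRE-SeAP plus 1 μg Flag-tagged CB₁ or CB₂ receptor, 30,000 cells/well, serum-starved 16–18 h. Stimulated 6 h in serum-free medium with 10 μM forskolin and 100 nM agonist, without or with 1 μM test peptide. Supernatant diluted in pH 7.2 buffer, heated 65°C 20 min, then CSPD chemiluminescence read. Mean ± SEM, n = 6.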

Assay [9] concerns the target T1, B2 bradykinin receptor (Homo sapiens). In words: Antagonist activity at B2 bradykinin receptor expressed in SKNSH cells assessed as blockade of bradykinin-induced increase in antibody recognition at 100 nM by ELISA. In kind it is functional, cell-based. Set-up: scale not given: the % may be the effect or the level left.
For assay [10], the target named is Cannabinoid receptor 1 (Rattus norvegicus, UniProt P20272). In words: Displacement of [3H]SR141716 from Long-Evans rat striatal membrane CB1 receptor. (In general: Loss of bound radioactivity is the signal in a displacement assay; it reports binding, not function.)
In assay [11] the target is Cannabinoid receptor 1 (Homo sapiens) (UniProt P21554). Briefly: Antagonist activity at CB1 receptor expressed in Neuro 2A cells assessed as blockade of Hu210-mediated decrease in secreted alkaline phosphatase activity at 1 uM. Type of assay: functional, cell-based. In a few lines: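 Neuro 2A cells co-expressing pCRE-SeAP and CB1 were serum-starved 16–18 h, then given 10 μM forskolin plus 100 nM Hu-210, with or without 1 μM peptide, for 6 h without serum. Secreted alkaline phosphatase in heat-treated supernatant was measured by CSPD luminescence. Mean ± SEM of sextuplicates, n = 2.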

Assay [12] deals with Cannabinoid receptor 2 (Homo sapiens) (UniProt P34972). Briefly: Antagonist activity at CB2 receptor expressed in HEK293 cells assessed as blockade of Hu210-mediated decrease in secreted alkaline phosphatase activity at 1 uM after 6 hrs relative to control. Type of assay: functional, cell-based. In a few lines:
as §1

Assay [13] concerns the target Cannabinoid receptor 1 (Rattus norvegicus) (UniProt P20272). Briefly: Antagonist activity at Long-Evans rat striatal membrane CB1 receptor assessed as blockade of Hu210-mediated decrease in adenylate cyclase activity. Type of assay: functional. In a few lines:
(§3)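 Membranes (10 μg) came from striatum (CB1) or spleen (CB2). They were tested in GTPγS-binding or adenylyl cyclase assays with Hu-210 and test ligand (0–1 μM), or with Hu-210 curves with or without 10 μM peptide; a 1 μM single-point combination was also used. Mean ± SE of triplicates.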

The target in assay [14] is T2, Cannabinoid receptor 2 (Rattus norvegicus) (UniProt Q9QZN9).
T2 sequence (whole entry): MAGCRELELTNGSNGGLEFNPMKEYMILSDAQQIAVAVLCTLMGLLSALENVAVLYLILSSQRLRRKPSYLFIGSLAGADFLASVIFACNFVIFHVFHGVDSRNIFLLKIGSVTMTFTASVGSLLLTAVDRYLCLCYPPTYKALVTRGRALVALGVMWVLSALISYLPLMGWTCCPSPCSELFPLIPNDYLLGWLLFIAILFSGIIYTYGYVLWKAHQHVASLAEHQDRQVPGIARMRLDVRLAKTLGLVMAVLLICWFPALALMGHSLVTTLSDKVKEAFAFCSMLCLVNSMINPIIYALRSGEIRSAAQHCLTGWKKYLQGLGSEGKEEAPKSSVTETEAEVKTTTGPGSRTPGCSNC
Briefly: Antagonist activity at Long-Evans rat spleen CB2 receptor assessed as blockade of Hu210-induced increase in GTPgammaS binding. Type of assay: functional, tissue-based. Summed up: as §3

The target of assay [15] is Cannabinoid receptor 2 (Homo sapiens) (UniProt P34972). In words: Antagonist activity at CB2 receptor expressed in HEK293 cells assessed as blockade of secreted alkaline phosphatase activity at 1 uM after 6 hrs relative to control. Type of assay: functional, cell-based. Summed up:
as §2

Assay [16] deals with Delta-type opioid receptor (Homo sapiens) (UniProt P41143). Briefly: Antagonist activity at delta opioid receptor expressed in SKNSH cells at 100 nM by ELISA relative to control. In kind it is functional, cell-based. Also noted: scale not given: the % may be the effect or the level left.
For assay [17], the system named is Rattus norvegicus. In words: Antihyperalgesic effects in Wistar rat assessed as reduction of carrageenan-induced paw pressure at 0.5 ug/kg, intrathecal after 3 hrs. In kind it is functional, organism-based. Summed up:
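Male Wistar rats (200 g) received carrageenan 200 μg/paw intraplantar in saline into the right hind paw. Peptide was given at the same time: intraplantar 10 μg/paw, intrathecal 0.5 or 5 μg/kg, or oral 50 or 100 μg/kg; saline-treated rats served as controls. Paw-pressure withdrawal threshold (force ramp 16 g/s) was read at 0 and 3 h. n = 6–8.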
(In general: In the carrageenan paw model, swelling and tenderness develop within hours.)

Here are results for one compound from ChEMBL document CHEMBL1156534, “Hemopressin is an inverse agonist of CB1 cannabinoid receptors” (Proc Natl Acad Sci U S A, 2007).

Activity calls are given as the source filed them.

Chain of Cannabinoid receptor 2 (Homo sapiens) (P34972 whole entry): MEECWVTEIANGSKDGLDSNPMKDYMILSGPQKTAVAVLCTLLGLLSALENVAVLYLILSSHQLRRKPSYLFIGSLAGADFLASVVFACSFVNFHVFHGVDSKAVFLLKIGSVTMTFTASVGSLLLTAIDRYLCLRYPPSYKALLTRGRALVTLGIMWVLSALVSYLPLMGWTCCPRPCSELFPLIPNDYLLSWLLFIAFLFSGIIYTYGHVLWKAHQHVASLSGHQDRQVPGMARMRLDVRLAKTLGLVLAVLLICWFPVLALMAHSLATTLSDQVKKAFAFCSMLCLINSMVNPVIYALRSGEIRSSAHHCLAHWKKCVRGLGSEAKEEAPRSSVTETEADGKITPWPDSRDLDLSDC
Chain of Delta-type opioid receptor (Homo sapiens) (P41143 whole entry): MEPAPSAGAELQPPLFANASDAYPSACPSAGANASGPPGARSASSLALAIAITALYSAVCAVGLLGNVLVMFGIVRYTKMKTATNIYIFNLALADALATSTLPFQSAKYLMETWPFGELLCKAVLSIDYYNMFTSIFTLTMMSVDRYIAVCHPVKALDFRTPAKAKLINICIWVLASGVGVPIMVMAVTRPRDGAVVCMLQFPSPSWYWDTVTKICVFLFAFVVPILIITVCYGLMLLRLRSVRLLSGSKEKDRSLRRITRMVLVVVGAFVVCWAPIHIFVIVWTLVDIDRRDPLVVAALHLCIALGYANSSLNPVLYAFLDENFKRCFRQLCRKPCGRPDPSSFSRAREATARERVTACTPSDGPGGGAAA
Chain of Beta-2 adrenergic receptor (Homo sapiens) (P07550 whole entry, looked up): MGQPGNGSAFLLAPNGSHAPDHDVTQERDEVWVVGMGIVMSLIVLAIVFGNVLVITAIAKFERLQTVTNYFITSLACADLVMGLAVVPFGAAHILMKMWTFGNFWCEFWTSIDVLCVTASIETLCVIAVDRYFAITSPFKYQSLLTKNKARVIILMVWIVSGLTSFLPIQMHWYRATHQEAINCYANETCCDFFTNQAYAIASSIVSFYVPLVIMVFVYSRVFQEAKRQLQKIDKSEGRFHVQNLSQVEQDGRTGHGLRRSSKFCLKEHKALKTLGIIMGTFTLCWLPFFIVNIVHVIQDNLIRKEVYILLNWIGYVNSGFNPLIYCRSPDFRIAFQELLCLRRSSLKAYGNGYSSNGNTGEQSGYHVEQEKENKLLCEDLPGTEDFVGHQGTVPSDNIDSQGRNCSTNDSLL
Chain of Cannabinoid receptor 1 (Homo sapiens) (P21554 whole entry): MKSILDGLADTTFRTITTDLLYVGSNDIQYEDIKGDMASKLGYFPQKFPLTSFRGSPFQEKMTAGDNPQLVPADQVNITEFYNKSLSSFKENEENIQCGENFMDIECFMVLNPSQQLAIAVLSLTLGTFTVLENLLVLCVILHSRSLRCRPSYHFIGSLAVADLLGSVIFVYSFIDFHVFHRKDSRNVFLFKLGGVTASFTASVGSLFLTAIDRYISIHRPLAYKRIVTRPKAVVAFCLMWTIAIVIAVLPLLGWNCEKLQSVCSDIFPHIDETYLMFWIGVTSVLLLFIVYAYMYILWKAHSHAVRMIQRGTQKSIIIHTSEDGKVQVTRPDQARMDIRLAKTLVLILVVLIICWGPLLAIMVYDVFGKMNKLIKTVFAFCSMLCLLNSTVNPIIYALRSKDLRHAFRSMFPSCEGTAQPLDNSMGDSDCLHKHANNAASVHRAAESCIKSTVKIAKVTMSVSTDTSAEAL
Chain of Mu-type opioid receptor (Homo sapiens) (P35372 whole entry): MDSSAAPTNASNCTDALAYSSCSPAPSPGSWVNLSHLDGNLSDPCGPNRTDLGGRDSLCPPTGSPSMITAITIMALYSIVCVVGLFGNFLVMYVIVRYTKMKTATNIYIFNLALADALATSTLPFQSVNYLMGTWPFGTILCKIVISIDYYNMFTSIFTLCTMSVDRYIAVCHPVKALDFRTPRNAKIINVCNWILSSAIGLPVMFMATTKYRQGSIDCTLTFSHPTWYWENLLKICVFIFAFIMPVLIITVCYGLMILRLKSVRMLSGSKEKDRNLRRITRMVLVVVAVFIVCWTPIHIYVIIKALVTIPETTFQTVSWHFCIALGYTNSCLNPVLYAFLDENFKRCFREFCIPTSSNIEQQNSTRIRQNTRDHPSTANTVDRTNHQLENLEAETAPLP
Chain of Cannabinoid receptor 1 (P20272 whole entry): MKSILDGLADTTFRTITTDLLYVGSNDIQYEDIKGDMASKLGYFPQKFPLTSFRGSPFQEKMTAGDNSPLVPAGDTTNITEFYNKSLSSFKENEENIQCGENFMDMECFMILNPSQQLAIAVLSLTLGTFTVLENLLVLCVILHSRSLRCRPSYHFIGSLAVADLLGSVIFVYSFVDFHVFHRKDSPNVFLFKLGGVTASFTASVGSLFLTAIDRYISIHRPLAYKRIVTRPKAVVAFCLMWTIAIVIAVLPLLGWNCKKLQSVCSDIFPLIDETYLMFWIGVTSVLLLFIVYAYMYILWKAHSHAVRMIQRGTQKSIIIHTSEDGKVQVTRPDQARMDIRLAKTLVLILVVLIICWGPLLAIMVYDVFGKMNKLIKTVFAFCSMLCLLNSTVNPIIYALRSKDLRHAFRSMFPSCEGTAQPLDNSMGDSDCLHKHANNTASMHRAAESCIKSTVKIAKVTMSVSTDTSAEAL
Chain of Cannabinoid receptor 1 (Rattus norvegicus) (P20272 whole entry): as above

Turning to `CC(C)C[C@H](NC(=O)[C@H](Cc1ccccc1)NC(=O)[C@H](CCCCN)NC(=O)[C@H](Cc1ccccc1)NC(=O)[C@H](CC(N)=O)NC(=O)[C@@H](NC(=O)[C@@H]1CCCN1)C(C)C)C(=O)N[C@@H](CO)C(=O)N[C@@H](Cc1cnc[nH]1)C(=O)O` [HEMOPRESSIN], the Activity in assay [1] was 103%; in assay [2] it was 131%; in assay [3] it was 141%; in assay [5] it was 1.24; in assay [6], 0.96; in [7] it was 103%. Further, the Activity came to 1.15 in [8]; 149% in assay [9]; 0.85 in [12]; 0.94 in assay [15]; 101% in [16]. Also, the outcome in [4] and in assay [14] was inactive. Also, in assay [10], the EC50 – broadly, the midpoint of the concentration-response curve – came out at 0.35 nM. The result in assay [11], in [13] and in assay [17] was Active.
